The record followed here is ChEMBL document CHEMBL3352265, “Potentially bioactive organotin(IV) compounds: synthesis, characterization, in vitro bioactivities and interaction with SS-DNA” (Eur J Med Chem, 2014).

In brackets after ≈: the same amount, converted by molar mass. Activity calls are given as the source filed them. The rule behind the calls is not given here.

What is called IC50 is the concentration needed to halve the response being measured. A lower IC50 goes with greater potency. As a reminder, the MIC is the lowest concentration that inhibits growth of the organism.

Experiment [1] deals with Leishmania major. Description: Antileishmanial activity against Leishmania major kwh 23 after 72 hrs using neobar counting by microscopy. Type of experiment: functional, organism-based. As to conditions: kwh 23, 72 h. The gist of the method:
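Leishmania major promastigotes grown 7 days at 24 °C in medium 199 with 10% FBS. Samples as 10,000 ppm DMSO stocks, added to reach 200 ppm in the first row and serially diluted in 96-well plates, DMSO kept <5%. DMSO negative and amphotericin B positive controls. Incubated 72 h at 24 °C. Mortality counted in a counting chamber by light microscopy. Run 3 times. IC50 is the concentration giving 50% parasite reduction.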

Experiment [2] concerns Bordetella bronchiseptica. Description: Antibacterial activity against Bordetella bronchiseptica ATCC 4617 at 40 mg/mL after 24 hrs by disc diffusion method. In kind it is functional. In short, it runs like this: (§1)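 Disc diffusion. Strains grown in nutrient broth at 37 °C for 24 h. 1% culture (about 10^6 CFU/mL) mixed into nutrient agar at 45 °C and poured. 4 mm paper discs received compound at 40 mg/mL stock in DMSO; final concentrations tested were […]. DMSO served as negative control, roxithromycin and cefixime as positive controls. Triplicate plates incubated at 37 °C for 24 h. Complete-inhibition zone diameter (mm) recorded as the mean of 3.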

In experiment [3] the test system is Aspergillus niger. Briefly: Antifungal activity against Aspergillus niger FCBP 0198 at 40 mg/mL after 7 days by disc diffusion method. In kind it is functional. The gist of the method:
(§2)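 Disc diffusion on SDA. Fungi cultured at 28 °C for 24 h. 4 mm discs received compound at 40 mg/mL stock in DMSO. DMSO served as negative control, terbinafine as positive control. Plates incubated at 28 °C for 7 days. Growth diameter (mm) measured and inhibition calculated against the negative control. MIC taken as the lowest concentration with no growth.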
On the technique in general: A growth-free zone around the sample is the usual read-out of agar diffusion tests.

Experiment [4] has as its system Klebsiella aerogenes. Description: Antibacterial activity against Enterobacter aerogenes ATCC 13048 at 40 mg/mL after 24 hrs by disc diffusion method. Type of experiment: functional. The gist of the method:
as §1

Experiment [5] concerns Escherichia coli. Description: Induction of Escherichia coli pBR322 DNA damage assessed as open circular form at 1000 ug/ml after 60 mins by gel electrophoresis.
Experiment [6] has as its system Agrobacterium tumefaciens. Briefly: Antitumor activity against Agrobacterium tumefaciens -induced tumor at 1000 ug/ml after 21 days by potato disc bioassay technique. In kind it is functional. The gist of the method:
(§3)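 Potato disc assay with 48 h culture of A. tumefaciens At-10. Inoculum contained compound at […]. Red-skinned potatoes sterilized in 0.1% HgCl2; 8 mm × 4 mm discs placed ten per 1.5% agar plate, […] each. Incubated at 28 °C in the dark for 21 days, in triplicate. Discs stained with Lugol's and tumors counted. Percent inhibition calculated against the negative control.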

For experiment [7], the system named is Escherichia coli. Description: Induction of Escherichia coli pBR322 DNA damage assessed as open circular form at 10 ug/ml after 60 mins by gel electrophoresis.
The test system of experiment [8] is Staphylococcus aureus. Description: Antibacterial activity against Staphylococcus aureus ATCC 6538 at 40 mg/mL after 24 hrs by disc diffusion method. Type of experiment: functional. The gist of the method: as §1
In experiment [9] the test system is Escherichia coli. Description: Antibacterial activity against Escherichia coli ATCC 15224 after 18 hrs by microdilution method. Type of experiment: functional. The gist of the method: (§4)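 Broth microdilution. Twofold dilutions in culture broth at […]. Each well inoculated with bacterial suspension (10^8 CFU/mL, about 10^5 CFU/well). Sterility control and growth control (broth plus DMSO) included. Incubated at 36 °C for 18 h, in triplicate. MIC taken as the lowest concentration inhibiting growth, given in micrograms per mL.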
Background: Broth dilution looks for growth in wells or tubes with falling amounts of substance.

For experiment [10], the system named is Bordetella bronchiseptica. Briefly: Antibacterial activity against Bordetella bronchiseptica ATCC 4617 after 18 hrs by microdilution method. Type of experiment: functional. The gist of the method:
as §4

Experiment [11] deals with Artemia salina. Description: Cytotoxicity in brine shrimp assessed as mortality after 24 hrs. Type of experiment: functional.
For experiment [12], the system named is Staphylococcus aureus. Briefly: Antibacterial activity against Staphylococcus aureus ATCC 6538 after 18 hrs by microdilution method. Type of experiment: functional. The gist of the method: as §4
The test system of experiment [13] is Agrobacterium tumefaciens. Description: Antitumor activity against Agrobacterium tumefaciens -induced tumor at 10 ug/ml after 21 days by potato disc bioassay technique. Type of experiment: functional. In short, it runs like this:
as §3

Experiment [14] deals with Agrobacterium tumefaciens. Description: Antitumor activity against Agrobacterium tumefaciens -induced tumor at 100 ug/ml after 21 days by potato disc bioassay technique. Type of experiment: functional. In short, it runs like this:
as §3

The test system of experiment [15] is Escherichia coli. Description: Antibacterial activity against Escherichia coli ATCC 15224 at 40 mg/mL after 24 hrs by disc diffusion method. Type of experiment: functional. The gist of the method: as §1
Experiment [16] relates to Aspergillus fumigatus. Description: Antifungal activity against Aspergillus fumigatus FCBP 66 at 40 mg/mL after 7 days by disc diffusion method. Type of experiment: functional. The gist of the method: as §2
The test system of experiment [17] is Salmonella typhimurium. Description: Antibacterial activity against Salmonella typhimurium ATCC 14028 at 40 mg/mL after 24 hrs by disc diffusion method. Type of experiment: functional, Salmonella enterica subsp. enterica serovar Typhimurium. The settings on record: for inhibition zone (IZ): Salmonella enterica subsp. enterica serovar Typhimurium. In short, it runs like this: as §1

The test system of experiment [18] is Mucor. Briefly: Antifungal activity against Mucor FCBP 0400 at 40 mg/mL after 7 days by disc diffusion method. In kind it is functional. The gist of the method: as §2
Experiment [19] has as its system Escherichia coli. Briefly: Induction of Escherichia coli pBR322 DNA damage assessed as open circular form at 1 ug/ml after 60 mins by gel electrophoresis.
Experiment [20] relates to Salmonella typhimurium. Briefly: Antibacterial activity against Salmonella typhimurium ATCC 14028 after 18 hrs by microdilution method. In kind it is functional, Salmonella enterica subsp. enterica serovar Typhimurium. In short, it runs like this: as §4
Experiment [21] deals with Agrobacterium tumefaciens. Briefly: Antitumor activity against Agrobacterium tumefaciens -induced tumor after 21 days by potato disc bioassay technique. Type of experiment: functional, organism-based. As to conditions: 504 h. The gist of the method:
as §3

Experiment [22] concerns Escherichia coli. Briefly: Induction of Escherichia coli pBR322 DNA damage assessed as open circular form at 100 ug/ml after 60 mins by gel electrophoresis.
The test system of experiment [23] is Bacillus spizizenii. Briefly: Antibacterial activity against Bacillus subtilis ATCC 6633 after 18 hrs by microdilution method. In kind it is functional. The gist of the method: as §4
Experiment [24] relates to Bacillus spizizenii. Description: Antibacterial activity against Bacillus subtilis ATCC 6633 at 40 mg/mL after 24 hrs by disc diffusion method. Type of experiment: functional. The gist of the method:
as §1

Experiment [25] deals with Aspergillus flavus. Briefly: Antifungal activity against Aspergillus flavus FCBP 0064 at 40 mg/mL after 7 days by disc diffusion method. In kind it is functional. The gist of the method:
as §2

The subject of experiment [26] is Klebsiella aerogenes. Description: Antibacterial activity against Enterobacter aerogenes ATCC 13048 after 18 hrs by microdilution method. Type of experiment: functional, organism-based. In short, it runs like this:
as §4

The subject of experiment [27] is Aspergillus niger. Briefly: Antifungal activity against Aspergillus niger FCBP 0198 after 7 days by disc diffusion method. Type of experiment: functional, organism-based. The gist of the method:
as §2

The test system of experiment [28] is Aspergillus fumigatus. Briefly: Antifungal activity against Aspergillus fumigatus FCBP 66 after 7 days by disc diffusion method. Type of experiment: functional, organism-based. In short, it runs like this:
as §2

Experiment [29] concerns Aspergillus flavus. Briefly: Antifungal activity against Aspergillus flavus FCBP 0064 after 7 days by disc diffusion method. In kind it is functional, organism-based. In short, it runs like this: as §2
Experiment [30] deals with Mucor. Description: Antifungal activity against Mucor FCBP 0400 at 40 mg/mL by disc diffusion method. In kind it is functional, organism-based. The gist of the method:
as §2

Setting [31] is: Salmonella enterica subsp. enterica serovar Typhimurium.

For `C[C@@H]1[C@H](O)[C@@H](C)/C=C/C=C/C=C/C=C/C=C/C=C/C=C/[C@H](O[C@@H]2O[C@H](C)[C@@H](O)[C@H](N)[C@@H]2O)C[C@@H]2O[C@](O)(C[C@@H](O)C[C@@H](O)[C@H](O)CC[C@@H](O)C[C@@H](O)CC(=O)O[C@H]1C)C[C@H](O)[C@H]2C(=O)O` [AMPHOTERICIN B], the IC50 in experiment [1] came out at 0.56 µg/mL (≈ 0.606 µM).

As to `COc1ccccc1NC(=O)CCC(=O)O`, the zone of inhibition at 40000 µg/mL in [2] (ATCC 4617, 24 h, read-out: DIZ) was 9 mm; in [3] (FCBP 0198, 168 h, read-out: DIZ), 0 mm; in experiment [4] (ATCC 13048, 24 h, read-out: DIZ), 0 mm; in experiment [8] (ATCC 6538, 24 h, read-out: DIZ), 11 mm; in experiment [15] (ATCC 15224, 24 h, read-out: DIZ) it was 16 mm; in experiment [16] (FCBP 66, 168 h, read-out: DIZ) it was 0 mm. Further, the zone of inhibition at 40000 µg/mL in experiment [17] (Salmonella enterica, ATCC 14028, 24 h, read-out: DIZ) was determined as 8 mm; in [18] (FCBP 0400, 168 h, read-out: DIZ) it was 0 mm; in experiment [24] (ATCC 6633, 24 h, read-out: DIZ) it was 10 mm; in experiment [25] (FCBP 0064, 168 h, read-out: DIZ), 0 mm. Also, the result in [5], in [7], in experiment [19] and in experiment [22] was inactive. The Activity in [6] was found to be 62.64%; in experiment [13], 5.63%; in [14] it was 31.14%. For the same molecule, the figures for the IC50 in experiment [1] and in experiment [21] were 0.00342 µg/mL (≈ 0.0153 µM) and 410 µg/mL (≈ 1840 µM), respectively. For the same molecule, the MIC in experiment [9] (ATCC 15224, 18 h) was 100 µg/mL (≈ 448 µM); in experiment [10] (ATCC 4617, 18 h), 200 µg/mL (≈ 896 µM); in experiment [12] (ATCC 6538, 18 h), 100 µg/mL (≈ 448 µM); in [20] (Salmonella enterica, ATCC 14028, 18 h) it was 200 µg/mL (≈ 896 µM); in experiment [23] (ATCC 6633, 18 h), 200 µg/mL (≈ 896 µM). In [11] (read-out: LD50 (the source's name)), the LC50 worked out at 192 µg/mL (≈ 861 µM).

With “N-[(2-methoxyphenyl)]-4-oxo-4-[(trimethylstannyl)oxy]butanamide”, the inhibition zone (IZ) is 26 mm in experiment [2]; 28 mm in experiment [3]; 20 mm in experiment [4]; 25 mm in [8]; 26 mm in experiment [15]; 22 mm in experiment [16]. Also, the inhibition zone (IZ) in [17] worked out at 23 mm; in [18] it was 24 mm; in experiment [24] it was 27 mm; in experiment [25], 28 mm. Also, the MIC in experiment [26] worked out at 50 µg/mL; in [9] it was 25 µg/mL; in experiment [10] it was 12.5 µg/mL; in experiment [12] it was 50 µg/mL; in experiment [27], 12.5 µg/mL; in experiment [28], 50 µg/mL. Also, the MIC came to 50 µg/mL in experiment [29], 25 µg/mL in [20] (setting [31]), 25 µg/mL in experiment [23] and 50 µg/mL in [30]. The outcome in experiment [5], in experiment [7], in experiment [19] and in experiment [22] was Active. Also, the Activity in [6] is 69.9%; in experiment [13], 30.2%; in [14] it was 54.8%. For the same molecule, the LD50 in experiment [11] worked out at 1.09 µg/mL.

Regarding “Di-tert-butylstannanediyl bis[4-(2-methoxyphenylamino)-4-oxobutanoate]”, the inhibition zone (IZ) in [2] was 30 mm; in experiment [3] it was 24 mm; in experiment [4], 40 mm; in [8], 17 mm; in experiment [15] it was 24 mm; in [16] it was 18 mm. The inhibition zone (IZ) in experiment [17] came out at 26 mm; in experiment [18], 14 mm; in [24], 40 mm; in experiment [25], 20 mm. Further, the MIC was found to be 6.25 µg/mL in experiment [26]; 12.5 µg/mL in experiment [9]; 12.5 µg/mL in [10]; 12.5 µg/mL in [12]; 100 µg/mL in experiment [27]; 100 µg/mL in experiment [28]. Also, the MIC in experiment [29] came to 100 µg/mL; in experiment [20] (setting [31]), 6.25 µg/mL; in experiment [23], 12.5 µg/mL; in experiment [30], 100 µg/mL. Also, the outcome in experiment [5], in experiment [7], in [19] and in experiment [22] was Active. Further, the Activity in experiment [6] was 92.4%; in experiment [13] it was 53.4%; in experiment [14], 71.5%. The LD50 in experiment [11] stood at 3.11 µg/mL.
